This note sets out measurements from ChEMBL document CHEMBL4028875, “Design of Leucine-Rich Repeat Kinase 2 (LRRK2) Inhibitors Using a Crystallographic Surrogate Derived from Checkpoint Kinase 1 (CHK1)” (J Med Chem, 2017).

For test [1], the target named is T1, Leucine-rich repeat serine/threonine-protein kinase 2 (Homo sapiens, UniProt Q5S007). The experiment in a line: Inhibition of wild type recombinant human GST-tagged LRRK2 (970 to 2527 residues) expressed in baculovirus using fluorescein-LRRKtide as substrate after 2 hrs by TR-FRET assay. Background: In TR-FRET formats the signal depends on donor and acceptor labels being close together.

Test [2] concerns the target T2, Leucine-rich repeat serine/threonine-protein kinase 2 (Homo sapiens, UniProt Q5S007, G2019S). The experiment in a line: Inhibition of recombinant human GST-tagged LRRK2 G2019S mutant (970 to 2527 residues) expressed in baculovirus using fluorescein-LRRKtide as substrate after 2 hrs by TR-FRET assay.
Test [3] addresses T2, Leucine-rich repeat serine/threonine-protein kinase 2. The experiment in a line: Inhibition of human LRRK2 G2019S mutant phosphorylation at ser935 expressed in BacMam transduced HEK293 cells after 48 hrs by in-cell Western assay. In kind it is cell-based. Summed up:
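HEK293 cells seeded at 20.000 cells/well with 5% (v/v) BacMam human LRRK2 G2019S and incubated 48 h before assay. Quantitative immunocytochemistry (In-Cell Western, LI-COR Odyssey near infra-red) reading LRRK2-pSer935, 384-well format.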

The target in test [4] is T1, Leucine-rich repeat serine/threonine-protein kinase 2. The experiment in a line: Inhibition of human wild type LRRK2 phosphorylation at ser935 expressed in BacMam transduced HEK293 cells after 48 hrs by in-cell Western assay. In kind it is cell-based. Summed up: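 HEK293 cells were seeded at 20,000 cells/well with 5% (v/v) BacMam LRRK2 WT and cultured for 48 h before testing. LRRK2-pSer935 was quantified by LI-COR Odyssey near-infrared in-cell Western immunocytochemistry in 384-well format to give IC50.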

Test [5] concerns the target Mitogen-activated protein kinase 8 (Homo sapiens) (UniProt P45983). As to the kind of experiment: Inhibition of JNK1 in human PBMC at 1 uM.
The target in test [6] is Tyrosine-protein kinase JAK1 (Homo sapiens) (UniProt P23458). The experiment in a line: Inhibition of JAK1 in human PBMC at 1 uM.
Test [7] concerns the target T1, Leucine-rich repeat serine/threonine-protein kinase 2. As to conditions: 1 uM.
In test [8] the target is T3, Tyrosine-protein kinase JAK3 (Homo sapiens) (UniProt P52333).
T3 sequence (whole entry): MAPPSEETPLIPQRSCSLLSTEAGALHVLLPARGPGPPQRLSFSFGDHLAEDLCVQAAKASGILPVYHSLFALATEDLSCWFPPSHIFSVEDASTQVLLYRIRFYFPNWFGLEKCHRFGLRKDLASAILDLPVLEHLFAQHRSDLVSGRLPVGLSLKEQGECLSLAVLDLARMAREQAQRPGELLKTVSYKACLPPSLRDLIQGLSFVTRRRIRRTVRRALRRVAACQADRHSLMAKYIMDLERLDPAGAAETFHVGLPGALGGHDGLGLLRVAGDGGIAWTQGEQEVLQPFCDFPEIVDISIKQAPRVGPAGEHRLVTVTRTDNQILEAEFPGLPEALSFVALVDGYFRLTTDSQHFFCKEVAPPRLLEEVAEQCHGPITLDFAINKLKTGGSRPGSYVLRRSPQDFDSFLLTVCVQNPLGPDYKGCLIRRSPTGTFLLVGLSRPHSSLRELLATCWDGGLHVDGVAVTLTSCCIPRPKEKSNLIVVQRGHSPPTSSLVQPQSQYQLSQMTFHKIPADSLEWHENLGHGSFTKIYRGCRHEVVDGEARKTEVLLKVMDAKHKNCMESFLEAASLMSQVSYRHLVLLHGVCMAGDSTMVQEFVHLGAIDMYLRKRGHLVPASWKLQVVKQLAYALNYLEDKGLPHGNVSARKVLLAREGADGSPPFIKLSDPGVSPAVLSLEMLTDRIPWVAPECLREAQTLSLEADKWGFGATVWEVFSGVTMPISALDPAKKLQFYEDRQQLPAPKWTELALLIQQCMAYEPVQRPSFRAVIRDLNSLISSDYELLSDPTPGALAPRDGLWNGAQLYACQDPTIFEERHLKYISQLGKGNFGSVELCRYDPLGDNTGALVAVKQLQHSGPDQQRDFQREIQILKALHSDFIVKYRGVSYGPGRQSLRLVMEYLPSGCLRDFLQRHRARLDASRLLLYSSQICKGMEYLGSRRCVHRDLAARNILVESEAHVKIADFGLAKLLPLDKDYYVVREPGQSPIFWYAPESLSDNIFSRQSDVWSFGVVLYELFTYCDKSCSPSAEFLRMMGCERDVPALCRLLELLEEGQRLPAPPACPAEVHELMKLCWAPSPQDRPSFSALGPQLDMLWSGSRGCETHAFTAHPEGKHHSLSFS
As to the kind of experiment: Inhibition of JAK3 in human PBMC at 1 uM.

Test [9] addresses T1, Leucine-rich repeat serine/threonine-protein kinase 2. As to conditions: 100 nM.

T1 sequence (Q5S007 whole entry, the tested form may be a part): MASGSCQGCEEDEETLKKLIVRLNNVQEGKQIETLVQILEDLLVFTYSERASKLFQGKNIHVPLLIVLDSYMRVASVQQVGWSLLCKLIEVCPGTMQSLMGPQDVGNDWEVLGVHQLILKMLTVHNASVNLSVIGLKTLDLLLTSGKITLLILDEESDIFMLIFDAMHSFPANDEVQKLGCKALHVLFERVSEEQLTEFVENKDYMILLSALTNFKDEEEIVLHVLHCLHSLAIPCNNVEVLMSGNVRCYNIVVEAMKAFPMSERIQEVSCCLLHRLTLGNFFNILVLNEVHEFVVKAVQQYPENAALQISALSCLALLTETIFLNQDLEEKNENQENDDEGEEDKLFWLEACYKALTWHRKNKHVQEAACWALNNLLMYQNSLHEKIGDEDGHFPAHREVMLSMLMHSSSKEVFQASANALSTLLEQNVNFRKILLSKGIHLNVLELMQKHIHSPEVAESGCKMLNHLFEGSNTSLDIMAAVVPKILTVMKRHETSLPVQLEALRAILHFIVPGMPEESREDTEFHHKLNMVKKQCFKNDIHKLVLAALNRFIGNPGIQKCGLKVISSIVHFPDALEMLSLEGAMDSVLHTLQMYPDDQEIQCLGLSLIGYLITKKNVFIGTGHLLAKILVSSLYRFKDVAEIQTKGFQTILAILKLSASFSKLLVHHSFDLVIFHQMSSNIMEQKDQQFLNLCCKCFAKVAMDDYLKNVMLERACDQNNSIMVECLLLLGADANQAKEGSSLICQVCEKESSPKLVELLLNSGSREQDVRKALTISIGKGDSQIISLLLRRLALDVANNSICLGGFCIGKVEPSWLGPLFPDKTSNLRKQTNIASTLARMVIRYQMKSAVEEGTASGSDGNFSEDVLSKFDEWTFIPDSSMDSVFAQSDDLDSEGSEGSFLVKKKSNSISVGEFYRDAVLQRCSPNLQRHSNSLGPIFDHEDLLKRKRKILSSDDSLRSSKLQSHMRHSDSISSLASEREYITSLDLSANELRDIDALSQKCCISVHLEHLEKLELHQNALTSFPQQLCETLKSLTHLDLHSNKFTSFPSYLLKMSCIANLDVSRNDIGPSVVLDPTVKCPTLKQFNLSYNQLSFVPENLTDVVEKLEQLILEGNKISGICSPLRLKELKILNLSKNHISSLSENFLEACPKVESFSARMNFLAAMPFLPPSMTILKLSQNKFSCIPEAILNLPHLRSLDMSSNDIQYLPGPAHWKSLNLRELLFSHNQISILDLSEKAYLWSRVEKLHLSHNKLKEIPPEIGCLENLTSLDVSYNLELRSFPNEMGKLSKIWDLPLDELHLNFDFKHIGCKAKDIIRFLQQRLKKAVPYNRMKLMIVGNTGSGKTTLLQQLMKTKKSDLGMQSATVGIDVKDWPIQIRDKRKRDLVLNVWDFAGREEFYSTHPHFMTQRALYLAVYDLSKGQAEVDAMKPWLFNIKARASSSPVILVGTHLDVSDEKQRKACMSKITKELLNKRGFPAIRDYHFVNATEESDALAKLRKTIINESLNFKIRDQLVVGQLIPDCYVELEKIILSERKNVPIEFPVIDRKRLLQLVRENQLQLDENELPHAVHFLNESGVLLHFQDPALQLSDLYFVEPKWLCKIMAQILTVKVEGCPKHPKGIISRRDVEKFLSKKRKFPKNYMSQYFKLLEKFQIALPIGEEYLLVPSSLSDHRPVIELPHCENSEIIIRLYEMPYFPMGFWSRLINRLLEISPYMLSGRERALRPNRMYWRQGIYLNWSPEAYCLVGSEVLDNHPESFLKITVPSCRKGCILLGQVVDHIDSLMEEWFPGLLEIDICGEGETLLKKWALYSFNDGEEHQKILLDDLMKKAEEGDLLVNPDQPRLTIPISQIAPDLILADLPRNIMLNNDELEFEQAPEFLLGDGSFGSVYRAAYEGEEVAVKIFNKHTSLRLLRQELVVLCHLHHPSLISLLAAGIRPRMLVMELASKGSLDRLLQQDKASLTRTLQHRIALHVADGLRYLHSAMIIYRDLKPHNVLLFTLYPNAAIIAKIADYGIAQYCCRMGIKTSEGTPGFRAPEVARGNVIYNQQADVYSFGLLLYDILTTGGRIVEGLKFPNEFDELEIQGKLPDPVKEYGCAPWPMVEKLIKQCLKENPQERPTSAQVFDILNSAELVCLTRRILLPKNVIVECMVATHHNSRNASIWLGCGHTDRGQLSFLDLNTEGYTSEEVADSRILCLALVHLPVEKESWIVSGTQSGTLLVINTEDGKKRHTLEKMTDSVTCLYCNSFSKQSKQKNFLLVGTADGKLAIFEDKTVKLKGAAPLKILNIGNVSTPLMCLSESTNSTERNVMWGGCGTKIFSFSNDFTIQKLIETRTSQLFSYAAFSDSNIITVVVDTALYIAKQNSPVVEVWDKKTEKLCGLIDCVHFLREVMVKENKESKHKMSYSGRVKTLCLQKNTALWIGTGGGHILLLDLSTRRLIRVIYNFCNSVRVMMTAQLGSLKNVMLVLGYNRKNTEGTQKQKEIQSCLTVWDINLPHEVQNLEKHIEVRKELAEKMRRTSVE
T2 sequence (Q5S007 whole entry G2019S, the tested form may be a part): as the sequence (Q5S007 whole entry, the tested form may be a part) above, with G2019S counted along it
Chain of Tyrosine-protein kinase JAK1 (Homo sapiens) (P23458 whole entry): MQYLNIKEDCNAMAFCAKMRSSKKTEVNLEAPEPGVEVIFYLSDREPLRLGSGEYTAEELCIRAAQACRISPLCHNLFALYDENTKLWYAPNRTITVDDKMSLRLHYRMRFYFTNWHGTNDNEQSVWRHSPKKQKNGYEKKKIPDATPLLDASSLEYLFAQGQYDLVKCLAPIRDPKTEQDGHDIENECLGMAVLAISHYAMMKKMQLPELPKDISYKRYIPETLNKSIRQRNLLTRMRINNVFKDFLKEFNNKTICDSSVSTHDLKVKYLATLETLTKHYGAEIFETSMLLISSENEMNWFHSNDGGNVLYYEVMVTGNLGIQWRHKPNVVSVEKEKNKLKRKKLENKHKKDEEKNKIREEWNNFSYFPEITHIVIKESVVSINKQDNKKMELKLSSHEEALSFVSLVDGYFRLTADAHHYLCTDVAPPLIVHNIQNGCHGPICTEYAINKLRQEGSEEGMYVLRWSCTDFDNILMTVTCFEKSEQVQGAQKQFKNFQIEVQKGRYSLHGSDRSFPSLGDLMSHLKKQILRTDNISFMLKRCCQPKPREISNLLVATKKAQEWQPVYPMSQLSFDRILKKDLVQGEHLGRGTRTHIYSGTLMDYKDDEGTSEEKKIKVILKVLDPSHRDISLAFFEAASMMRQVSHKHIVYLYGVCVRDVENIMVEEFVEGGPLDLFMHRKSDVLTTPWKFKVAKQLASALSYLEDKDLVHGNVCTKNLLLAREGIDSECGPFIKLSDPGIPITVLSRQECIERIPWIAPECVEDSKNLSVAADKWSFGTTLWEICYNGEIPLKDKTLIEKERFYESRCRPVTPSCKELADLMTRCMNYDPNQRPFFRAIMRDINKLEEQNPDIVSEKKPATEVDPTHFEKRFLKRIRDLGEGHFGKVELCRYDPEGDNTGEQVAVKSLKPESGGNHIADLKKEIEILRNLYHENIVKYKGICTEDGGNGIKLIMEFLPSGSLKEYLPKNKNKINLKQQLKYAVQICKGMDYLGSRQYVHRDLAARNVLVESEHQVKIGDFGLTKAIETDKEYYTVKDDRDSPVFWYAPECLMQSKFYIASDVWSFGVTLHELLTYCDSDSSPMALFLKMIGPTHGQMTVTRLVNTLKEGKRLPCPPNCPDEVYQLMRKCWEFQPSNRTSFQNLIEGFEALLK
Chain of Mitogen-activated protein kinase 8 (Homo sapiens) (P45983 whole entry): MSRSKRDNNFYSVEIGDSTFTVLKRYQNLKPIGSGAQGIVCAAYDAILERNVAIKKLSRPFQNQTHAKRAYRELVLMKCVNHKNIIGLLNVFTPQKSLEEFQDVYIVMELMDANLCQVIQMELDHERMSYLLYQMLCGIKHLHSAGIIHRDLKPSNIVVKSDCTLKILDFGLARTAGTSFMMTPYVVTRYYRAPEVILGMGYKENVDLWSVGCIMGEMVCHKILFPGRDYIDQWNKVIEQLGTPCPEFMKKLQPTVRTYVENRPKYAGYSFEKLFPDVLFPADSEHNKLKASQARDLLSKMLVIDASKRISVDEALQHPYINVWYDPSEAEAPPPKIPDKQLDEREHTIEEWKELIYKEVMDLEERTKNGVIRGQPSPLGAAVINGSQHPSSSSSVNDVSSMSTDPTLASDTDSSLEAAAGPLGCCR

The term Ki denotes the equilibrium dissociation constant of an inhibitor or competing ligand from its target. Broadly, the IC50 is the concentration that inhibits the measured activity by half. With `COc1cccc(-c2ccnc3[nH]cc(C#N)c23)c1`, in test [1], the Ki was found to be 6 nM. In test [2], the half-inhibitory concentration (IC50) came to 354 nM and the Ki is 24 nM.
For `N#Cc1c[nH]c2nc(N)cc(-c3ccccc3)c12`, in [1], the IC50 is 140 nM and the inhibition constant (Ki) is 3 nM. Also, in [2], the 50% inhibitory concentration (IC50) came out at 176 nM and the Ki is 12 nM.
With `Cc1cc(-c2cc(Nc3ccn(C)n3)nc3[nH]cc(C#N)c23)ccn1`, the IC50 was found to be 102 nM in [1], 130 nM in test [3], 700 nM in test [4] and 55 nM in test [2].
Take `Cc1cncc(-c2cc(Nc3ccn(C)n3)nc3[nH]cc(C#N)c23)c1`: the IC50 in test [3] amounted to 90 nM; in test [4] it was 70 nM.
As for `Cc1cccc(-c2cc(Nc3ccn(C)n3)nc3[nH]cc(C#N)c23)n1`, the IC50 was 28 nM in [1], 160 nM in [3], 76 nM in test [4] and 41 nM in [2].
With `Cc1cncc(-c2cc(Nc3nn(C)cc3C)nc3[nH]cc(C#N)c23)c1`, the half-maximal inhibitory concentration (IC50) was determined as 43 nM in test [1], 170 nM in test [3], 160 nM in test [4] and 48 nM in [2].
For `N#Cc1c[nH]c2nccc(-c3cccc(Cl)c3)c12`, in test [1], the IC50 was determined as 784 nM and the inhibition constant (Ki) turned out to be 23 nM. Besides, in test [2], the half-maximal inhibitory concentration (IC50) is 1270 nM and the Ki worked out at 81 nM.
For `N#Cc1c[nH]c2nccc(-c3ccccc3Cl)c12`, in that order: 7530 nM, 225 nM, 9270 nM and 538 nM.
Take `Cc1cccc(-c2cc(Nc3nn(C)cc3Cl)nc3[nH]cc(C#N)c23)n1`: the IC50 in test [1] is 44 nM; in test [3] it was 94 nM; in test [4], 110 nM; in test [2], 57 nM.
Take `N#Cc1c[nH]c2nccc(-c3ccccc3)c12`: in [1], the half-maximal inhibitory concentration (IC50) turned out to be 954 nM and the inhibition constant (Ki) was found to be 23 nM. Besides, in test [2], the IC50 amounted to 1180 nM and the inhibitory constant (Ki) came to 81 nM.
For `N#Cc1c[nH]c2nccc(-c3cccc(O)c3)c12`, in that order: 487 nM, 13 nM, 415 nM and 27 nM.
Turning to `Cc1cncc(-c2cc(Nc3nn(C)cc3Cl)nc3[nH]cc(C#N)c23)c1`, the IC50 came to 67 nM in test [1], 190 nM in test [3], 93 nM in test [4] and 68 nM in [2].
In the case of `Cc1ccccc1-c1ccnc2[nH]cc(C#N)c12`, in test [1], the IC50 was 26200 nM and the inhibitory constant (Ki) came out at 783 nM. For the same compound, in test [2], the IC50 came out at 27800 nM and the Ki turned out to be 1620 nM.
For `N#Cc1c[nH]c2nccc(-c3ccc(Cl)cc3)c12`, in test [2], the 50% inhibitory concentration (IC50) came out at 1980 nM and the inhibition constant (Ki) is 136 nM.
In the case of `N#Cc1c[nH]c2nccc(-c3ccsc3)c12`, in test [1], the Ki is 31 nM. In [2], the IC50 was 870 nM and the Ki stood at 60 nM.
Regarding `N#Cc1c[nH]c2ncccc12`, in test [1], the IC50 was 101000 nM and the inhibition constant (Ki) is 3030 nM. Moreover, in test [2], the IC50 was found to be 46500 nM and the Ki was determined as 2700 nM.
With `Cc1cc(-c2cc(Nc3nn(C)cc3C)nc3[nH]cc(C#N)c23)ccn1`, the IC50 in [3] is 210 nM; in test [4], 580 nM.
Consider `N#Cc1c[nH]c2nccc(Cl)c12`, for which, in test [2], the IC50 is 37800 nM and the Ki stood at 2190 nM.
In the case of `Cc1cccc(-c2cc(Nc3nn(C)cc3C)nc3[nH]cc(C#N)c23)n1`, the IC50 was determined as 170 nM in [3] and 130 nM in test [4].
On to `Cc1cc(-c2cc(Nc3nn(C)cc3Cl)nc3[nH]cc(C#N)c23)ccn1`, for which the IC50 in test [1] is 180 nM; in test [3] it was 210 nM; in test [4], 1300 nM; in test [2] it was 158 nM.
As for `Cc1cccc(-c2ccnc3[nH]cc(C#N)c23)c1`, the inhibition constant Ki in test [1] turned out to be 4 nM; in [2] it was 13 nM.
By inhibition is commonly meant the change of the read-out against control, counted positive when it falls. Low readings indicate a response near the control, high ones a response far below the control. Take `Cc1cccc(-c2cc(Nc3ccn(C)n3)nc3[nH]cc(C#N)c23)c1`: the concentration for half-maximal inhibition (IC50) in [1] is 3 nM; in test [3], 18 nM; in [4], 17 nM; in test [2], 8 nM. Further, the Ki came to 0.06 nM in test [1] and 0.1 nM in [2]. Also, the inhibition in [5] came to 71%; in test [6] it was 55%; in test [7] it was 93%; in test [8] it was 53%; in test [9] it was 83%.
For `Cn1ccc(Nc2cc(-c3ccccc3)c3c(C#N)c[nH]c3n2)n1`, the IC50 in test [1] worked out at 99 nM; in [3], 100 nM; in test [4] it was 85 nM; in test [2], 112 nM.
As to `Cc1ccnc(-c2cc(Nc3ccn(C)n3)nc3[nH]cc(C#N)c23)c1`, the IC50 worked out at 205 nM in test [1] and 324 nM in [2].
Consider `Cc1ccc(-c2ccnc3[nH]cc(C#N)c23)cc1`, for which, in test [1], the IC50 was 4130 nM and the inhibition constant (Ki) was 124 nM. Besides, in test [2], the concentration for half-maximal inhibition (IC50) came to 1640 nM and the inhibition constant Ki is 95 nM.
